# Experimental data taken from PMC2886848 (Science (New York, N.Y.), 2009).
# “Also recorded” adds a separate entry of the source.
# T1: procaspase-3 (Homo sapiens, UniProt P42574)
# T1 sequence (P42574 1-277): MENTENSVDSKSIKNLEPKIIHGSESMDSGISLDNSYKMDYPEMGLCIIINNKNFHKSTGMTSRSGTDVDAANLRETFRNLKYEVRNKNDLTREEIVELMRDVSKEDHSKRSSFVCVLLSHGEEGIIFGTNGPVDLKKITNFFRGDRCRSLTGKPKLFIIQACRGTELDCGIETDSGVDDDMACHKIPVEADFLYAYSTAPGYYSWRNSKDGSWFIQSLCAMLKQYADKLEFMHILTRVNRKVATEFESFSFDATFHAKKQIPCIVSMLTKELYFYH
# T2: procaspase-6 (Homo sapiens, UniProt P55212)
# T2 sequence (P55212 1-293): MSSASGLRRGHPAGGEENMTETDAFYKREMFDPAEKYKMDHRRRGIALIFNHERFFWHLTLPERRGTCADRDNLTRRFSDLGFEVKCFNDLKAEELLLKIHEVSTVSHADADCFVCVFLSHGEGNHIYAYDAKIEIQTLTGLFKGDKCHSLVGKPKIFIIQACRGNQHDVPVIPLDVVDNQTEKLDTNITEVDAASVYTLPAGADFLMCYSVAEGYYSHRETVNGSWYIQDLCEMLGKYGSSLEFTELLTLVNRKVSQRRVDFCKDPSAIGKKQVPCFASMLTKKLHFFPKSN
# How the values were obtained:
# procaspase-7 = procaspase-7 activation, fluorogenic Ac-DEVD-AFC activity assay; assay type: biochemical; settings: procaspase-7 100 nM; 1 nM granzyme B, 25 μM 1541 or 100 μM PAC-1
# Method in brief: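 Procaspase-7 (100 nM) was incubated at 37 °C with 1 nM granzyme B, DMSO, 100 μM reference procaspase activator or 25 μM test compound. Activity was sampled every 20 minutes by adding fluorogenic substrate Ac-DEVD-AFC.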
# procaspase-3 [1] = target: T1, procaspase-3; assay: procaspase-3 autoproteolytic activation, fluorogenic Ac-DEVD-AFC activity assay; assay type: biochemical
# procaspase-6 [2] = target: T2, procaspase-6; assay: procaspase-6 activation, fluorogenic Ac-VEID-AFC activity assay; assay type: biochemical
# procaspase-3 [3] = target: T1, procaspase-3; settings: caused through chelation of inhibitory zinc ion in some assay buffers; cited from earlier work
# [4] = tested on: caspase-8 deficient Jurkat cells (I9.2); assay: cell viability of caspase-8 deficient; assay type: cell-based, human; settings: 25 μM 1541, 1 μM STS, 100 ng/ml FasL
# Method in brief: (§1)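 Wild-type (A3) and caspase-8-deficient (I9.2) human Jurkat cells (100,000 cells) were exposed to 25 μM test compound, 1 μM staurosporine or 100 ng/ml FasL. Cell viability was assayed every 2 hours.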
# [5] = tested on: Bak−/−/Bax−/− double knockout (DKO MEFs); assay: histone ELISA apoptosis assay in Bak−/−/Bax−/− DKO MEFs; assay type: cell-based, murine; settings: 1 μM STS, 25 μM 1541, 12 hours
# Method in brief: (§2)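 Wild-type and Bak−/−/Bax−/− double-knockout murine embryonic fibroblasts (5,000 cells) were treated at 37 °C with 1 μM staurosporine, 25 μM test compound or DMSO (final 0.5%). Apoptosis was measured after 12 h by histone sandwich ELISA on lysates, which detects histone solubilisation from DNA fragmentation.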
# BT549 cells [6] = assay: cytochrome C release in cytoplasmic extracts of BT549 cells; assay type: cell-based; settings: 25 μM 1541, 1 μM STS, harvested every 3 hours
# [7] = tested on: wild type murine embryonic fibroblasts (MEF); assay: histone ELISA apoptosis assay in wild type MEFs; assay type: cell-based; settings: 1 μM STS, 25 μM 1541, 12 hours
# Method in brief: as §2
# BT549 cells [8] = assay: time course of cell viability in BT549 cells; assay type: cell-based; settings: 25 μM 1541, 1541C, 1541D; 1 μM STS; 100 μM etoposide; 1541 and STS after 4 hours
# Method in brief: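 p53-deficient BT549 breast cancer cells (2,000) were exposed to 25 μM test compound or either of two analogs, 1 μM staurosporine, 100 μM etoposide or DMSO (final 0.5%). Cell viability was assayed at 2, 4, 6, 8, 12 and 24 h.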
# [9] = tested on: wild type (A3) Jurkat cells; assay: cell viability of wild type; assay type: cell-based, human; settings: 25 μM 1541, 1 μM STS, 100 ng/ml FasL
# Method in brief: as §1
# BT549 cells [10] = assay: time course of DEVDase activity in BT549 cells; assay type: cell-based; settings: 25 μM 1541, 1 μM STS
# Method in brief: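 p53-deficient BT549 breast cancer cells (2,000) were treated with 25 μM test compound or analogs, 1 μM staurosporine, 100 μM etoposide or DMSO (final 0.5%). Executioner caspase (DEVDase) activity was measured at 2, 4, 6, 8, 12 and 24 h.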
# BT549 cells [11] = assay: protection against 1541-induced apoptosis with caspase inhibitors in BT549 cells; assay type: cell-based; settings: preincubation with inhibitor 0.78 to 100 μM, then 25 μM 1541, 24 hours
# Method in brief: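 BT549 cells (2,500) were preincubated overnight with Biotin-DEVD-FMK (caspase-3/-7 inhibitor) or Biotin-VAD-FMK (pan-caspase inhibitor) at 0.78 to 100 μM. Cells were then switched to fresh medium containing 25 μM test compound plus the same inhibitor concentration. Viability was assayed after 24 h at 37 °C.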
# procaspase-6 [12] = target: T2, procaspase-6; settings: cited from earlier work
# C163A procaspase-3 = assay: cleavage of inactive C163A procaspase-3 by granzyme B; assay type: biochemical; settings: C163A 250 nM, granzyme B 0.5 nM, alone or with 1541 25 μM
# [13] = tested on: procaspase-3 mutants (S198A, T199A and S205A); assay: activation of procaspase-3 alanine mutants; assay type: biochemical; settings: 5 hours, 25 μM 1541 or 1 nM granzyme B, 37 °C
# Method in brief: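 Wild-type procaspase-3 and active-site alanine mutants (S198A, T199A, S205A), chosen by alanine scanning near the active site, were incubated 5 h at 37 °C with 25 μM test compound, 1 nM granzyme B or DMSO. Activation was sampled by kinetic assays started with fluorogenic substrate Ac-DEVD-AFC.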
molecule,measurement,setting,value
C=CCc1cccc(/C=N/NC(=O)CN2CCN(Cc3ccccc3)CC2)c1O [PAC-1],activation of procaspase-7 (in words),procaspase-7,no detectable increase in activity or self-proteolysis
same,activation of procaspase-3 (in words),procaspase-3 [1],no detectable increase in activity or self-proteolysis
same,activation of procaspase-6 (in words),procaspase-6 [2],no detectable increase in activity or self-proteolysis
same,activation of procaspase-3 seen for PAC-1,procaspase-3 [3],~ 2 fold
"CN[C@@H]1C[C@H]2O[C@@](C)([C@@H]1OC)n1c3ccccc3c3c4c(c5c6ccccc6n2c5c31)C(=O)NC4 [STS, staurosporine]",apoptosis in caspase-8 deficient Jurkat cells (in words),[4],somewhat slower
same,apoptosis in DKO MEFs (in words),[5],completely resistant
same,mitochondrial cytochrome C release (in words),BT549 cells [6],much greater and more rapid mitochondrial cytochrome C release
same,apoptosis in wild type MEFs (in words),[7],susceptible
same,induction of apoptosis / cell death in BT549 (in words),BT549 cells [8],near complete apoptosis
same,apoptosis in wild type Jurkat cells (in words),[9],comparable to 1541
same,DEVDase activity in BT549 (in words),BT549 cells [10],significantly higher
same,time of peak DEVDase activity,BT549 cells [10],8 h
COc1cc([C@@H]2c3cc4c(cc3[C@@H](O[C@@H]3O[C@@H]5CO[C@@H](C)O[C@H]5[C@H](O)[C@H]3O)[C@H]3COC(=O)[C@H]23)OCO4)cc(OC)c1O [etoposide],induction of apoptosis / cell death in BT549 (in words),BT549 cells [8],much slower apoptosis
DEVD-FMK,block of 1541-induced apoptosis (in words),BT549 cells [11],completely blocked apoptosis
granzyme B: a natural proteolytic activator of procaspase-3,activation of procaspase-7 (in words),procaspase-7,robustly activated and fully processed
same,activation of procaspase-6 by granzyme B (in words),procaspase-6 [12],resistant
same,cleavage of C163A procaspase-3 after 30 minutes,C163A procaspase-3,~ 10%
same,cleavage of C163A procaspase-3 after 60 minutes,C163A procaspase-3,20%
same,"activation of S198A, T199A and S205A procaspase-3 (in words)",[13],efficiently activated; also recorded: wild type activity
same,time to full activation of the zymogen,"procaspase-3 [1]; 1 nM granzyme B, procaspase-3 100 nM",≤ 90 min
"FasL: a specific inducer of the extrinsic pathway (protein, UniProt P48023 130-281, looked up) Tumor necrosis factor ligand …: QIGHPSPPPEKKELRKVAHLTGKSNSRSMPLEWEDTYGIVLLSGVKYKKGGLVINETGLYFVYSKVYFRGQSCNNLPLSHKVYMRNSKYPQDLVMMEGKMMSYCTTGQMWARSSYLGAVFNLTSADHLYVNVSELSLVNFEESQTFFGLYKL",apoptosis in caspase-8 deficient Jurkat cells (in words),[4],not in caspase-8 deficient cells
same,apoptosis in wild type Jurkat cells (in words),[9],active
